The record followed here is ChEMBL document CHEMBL4673277, “In silico and in vitro screening for potential anticancer candidates targeting GPR120” (Bioorg Med Chem Lett, 2021).

The IC50 is the concentration needed to halve the response being measured. Usually inhibition stands for the change of the read-out against control, counted positive when it falls.

The subject of assay [1] is SW480. Kind of assay: Anticancer activity against human SW480 cells expressing GPR120 assessed as inhibition of cell viability measured after 24 hrs by alamar blue assay. It counts as functional, cell-based. The conditions noted are these: SW480, 24 h. An outline of the steps: (§1)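 SW480 seeded 10,000, 5,000 or 2500 cells/well for 24, 48 or 72 h exposure; 9 serial dilutions 100 to 0.39 μM in 0.5% DMSO medium, not replenished during treatment. Read by 6% alamar blue, 3 h, ex 560/em 590 nm. 50% DMSO defined 0%, 0.5% DMSO 100%; IC50 by non-linear regression. 5 replicates, three experiments.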
On the technique in general: Alamar Blue is a resazurin reagent that responds to reducing activity.

Assay [2] concerns SW480. Kind of assay: Anticancer activity against human SW480 cells transfected with scrambled siRNA assessed as inhibition of cell viability 5 uM measured after 24 hrs by alamar blue assay. The format is functional, cell-based. A digest of the protocol: (§2)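 SW480 seeded overnight, transfected with 50 nM human GPR120 27mer siRNA duplex or universal scrambled siRNA duplex (siTran 2.0). Harvested 24 h post-transfection, then exposed to 5 μM, 24 h. Viability read by alamar blue (6%, 3 h, ex 560/em 590 nm). Five replicates, mean ± SE; two-way ANOVA with Tukey test.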

Assay [3] deals with SW480. Briefly: Anticancer activity against human SW480 cells transfected with GPR120 siRNA assessed as inhibition of cell viability 5 uM measured after 24 hrs by alamar blue assay. The format is functional, cell-based. A digest of the protocol:
as §2

In assay [4] the test system is SW480. Briefly: Anticancer activity against human SW480 cells expressing GPR120 assessed as inhibition of cell viability measured after 72 hrs by alamar blue assay. It counts as functional, cell-based. An outline of the steps: as §1
In assay [5] the test system is SW480. Kind of assay: Anticancer activity against human SW480 cells expressing GPR120 assessed as inhibition of cell viability measured after 48 hrs by alamar blue assay. It counts as functional, cell-based. The conditions noted are these: SW480, 48 h. A digest of the protocol: as §1
For assay [6], the system named is SW480. Briefly: Anticancer activity against human SW480 cells expressing GPR120 assessed as inhibition of cell viability at 100 uM measured after 72 hrs by alamar blue assay relative to control. The format is functional. A digest of the protocol:
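SW480 in RPMI1640 + 10% FBS, 37 °C, 5% CO2; seeded 2500 cells/well, exposed 72 h to 100, 10, 1 μM in 0.5% DMSO medium. Medium then replaced by 6% alamar blue, 3 h, fluorescence ex 560/em 590 nm. Six replicates, mean ± SE; viability set relative to vehicle (0.5% DMSO) control.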

Calls of active or inactive are those of the source. No cut-off for these calls is given here. A value given as a limit tells only on which side of the number the result lay.

For the compound `O=C(CSc1nc2c(c(=O)n1C1CCCC1)C1(CCCC1)Cc1ccccc1-2)c1ccc(Cl)cc1`, the half-maximal inhibitory concentration (IC50) in the assay on SW480 [1] was determined as 24.3 µM.

For the compound `Cn1c(SCC(=O)c2ccc(Cl)cc2)nc2c(c1=O)C1(CCCC1)Cc1ccccc1-2`, the half-maximal inhibitory concentration (IC50) with SW480 [1] amounted to 22.9 µM.

For `O=C(CSc1nc2c(c(=O)n1CCc1ccccc1)C1(CCCC1)Cc1ccccc1-2)c1ccc(Cl)cc1`, the IC50 with SW480 [1] came out at 68.9 µM.

Take `Cc1ccc(-n2c(SCC(=O)c3ccc(Br)cc3)nc3c(c2=O)C2(CCCC2)Cc2ccccc2-3)cc1`: the IC50 in the assay on SW480 [1] was 25.5 µM.

For the compound `COc1ccc(-n2c(SCC(=O)c3ccc(Cl)cc3)nc3c(c2=O)C2(CCCC2)Cc2ccccc2-3)cc1`, the result in the assay on SW480 [2] and in the assay on SW480 [3] was Active. Moreover, the half-maximal inhibitory concentration (IC50) in the assay with SW480 [1] was determined as 6.79 µM.

As to `O=C(CSc1nc2c(c(=O)n1-c1ccccc1)C1(CCCC1)Cc1ccccc1-2)c1ccc(Cl)cc1`, the outcome in the assay with SW480 [2] was Active. The result in the assay with SW480 [3] was inactive. In addition, the IC50 with SW480 [1] came out at 5.89 µM.

Regarding `Cc1ccc(-n2c(SCC(=O)c3ccccc3)nc3c(c2=O)C2(CCCC2)Cc2ccccc2-3)cc1`, the outcome in the assay on SW480 [4] was Active. Moreover, the IC50 with SW480 [5] was 50 µM; with SW480 [1] it was 23.2 µM. For the same compound, in the assay with SW480 [6], the inhibition at 100 µM was above 90%.

Regarding `O=C1c2cc(S(=O)(=O)Nc3cccc4ccccc34)ccc2-c2ccc(S(=O)(=O)Nc3cccc4ccccc34)cc21`, the outcome with SW480 [4] was Active. Besides, the IC50 in the assay with SW480 [5] came out at 50 µM; with SW480 [1] it was 26.6 µM. In the assay with SW480 [6], the inhibition at 100 µM is above 90%.
